{
  "source": "ChEMBL document CHEMBL4270576",
  "about": "“Discovery of a benzenesulfonamide-based dual inhibitor of microsomal prostaglandin E2 synthase-1 and 5-lipoxygenase that favorably modulates lipid mediator biosynthesis in inflammation” (Eur J Med Chem, 2018)",
  "key": {"Homo sapiens [1]": {"species": "Homo sapiens", "assay": "Modulation of LO-mediated PDX level in human M2 macrophages derived from IL4-polarized human monocyte derived macrophages at 3 uM preincubated for 15 mins followed by Escherichia coli (O6:K2:H1) challenge for 90 mins by LC-MS/MS analysis", "method_in_brief": "(§1)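 Monocytes differentiated 6 days with M-CSF (20 ng/ml), then polarized 48 h with IL-4 20 ng/ml (M2). Cells (2 × 10^6) in PBS/1 mM CaCl2 pre-incubated 15 min at 37 °C with 3 µM compound or 0.1% DMSO, then challenged with E. coli O6:K2:H1 (1:50) for 90 min. Lipid mediators extracted by SPE with deuterated internal standards and quantified by UPLC-MS/MS as % of vehicle.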"}, "[2]": {"target": "T1, Polyunsaturated fatty acid 5-lipoxygenase (Homo sapiens) (UniProt P09917)", "T1 sequence (whole entry)": "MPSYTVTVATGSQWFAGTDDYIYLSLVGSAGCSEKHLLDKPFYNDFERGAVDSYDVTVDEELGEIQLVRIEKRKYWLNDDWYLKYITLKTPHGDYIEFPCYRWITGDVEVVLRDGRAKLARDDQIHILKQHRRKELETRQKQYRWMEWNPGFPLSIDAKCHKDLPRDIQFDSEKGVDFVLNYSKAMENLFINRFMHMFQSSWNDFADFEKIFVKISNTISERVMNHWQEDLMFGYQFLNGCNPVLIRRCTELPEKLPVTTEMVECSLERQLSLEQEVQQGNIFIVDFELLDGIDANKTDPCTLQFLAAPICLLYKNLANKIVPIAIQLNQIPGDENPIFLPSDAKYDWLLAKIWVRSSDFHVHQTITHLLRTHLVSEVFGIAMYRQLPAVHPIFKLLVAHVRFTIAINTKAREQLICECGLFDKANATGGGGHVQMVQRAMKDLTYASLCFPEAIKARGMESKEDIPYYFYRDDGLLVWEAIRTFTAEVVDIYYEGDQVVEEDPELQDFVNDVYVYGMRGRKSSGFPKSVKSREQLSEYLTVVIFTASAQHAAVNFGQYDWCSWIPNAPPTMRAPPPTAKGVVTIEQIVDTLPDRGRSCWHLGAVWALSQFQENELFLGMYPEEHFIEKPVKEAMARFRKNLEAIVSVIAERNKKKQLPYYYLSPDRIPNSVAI", "assay": "Inhibition of recombinant human 5-LO binding to FLAP expressed in HEK293 cells at 10 uM after 1 hr by DAPI staining-based immunofluorescence microscopic analysis", "format": "cell-based", "method_in_brief": "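HEK293 cells stably expressing 5-LO/FLAP, treated with 10 µM compound for 10 min and then 2.5 µM A23187 for 20 min at 37 °C, fixed, and probed with anti-5-LO/anti-FLAP primaries. This was followed by oligonucleotide-linked secondaries (1 h, 37 °C), ligation, rolling-circle amplification and DAPI nuclear stain. Proximity ligation signals counted microscopically in 100 cells from three experiments.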"}, "Macrophage cell line": {"system": "Macrophage cell line", "assay": "Modulation of 18-HEPE level in human M2 macrophages derived from IL4-polarized human monocyte derived macrophages at 3 uM preincubated for 15 mins followed by Escherichia coli (O6:K2:H1) challenge for 90 mins by LC-MS/MS analysis", "format": "functional", "method_in_brief": "as §1"}, "[3]": {"target": "T1, Polyunsaturated fatty acid 5-lipoxygenase (Homo sapiens)", "assay": "Inhibition of 5-LO in human M1 macrophages derived from LPS/IFNgamma-polarized human monocyte derived macrophages assessed as effect on 5-HETE level at 3 uM preincubated for 15 mins followed by Escherichia coli (O6:K2:H1) challenge for 90 mins by LC-MS/MS analysis", "design": "scale not given: the % may be the effect or the level left", "method_in_brief": "(§2)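 Monocytes differentiated 6 days with GM-CSF (20 ng/ml) in RPMI/10% FCS, then polarized 48 h with LPS 100 ng/ml plus IFN-γ 20 ng/ml (M1). Cells (2 × 10^6) in PBS with 1 mM CaCl2 pre-incubated 15 min at 37 °C with 3 µM compound or 0.1% DMSO, then E. coli O6:K2:H1 (1:50) for 90 min. Methanol with deuterated standards added; SPE; UPLC-MS/MS; expressed as % of vehicle.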"}, "Homo sapiens [4]": {"species": "Homo sapiens", "assay": "Modulation of LO-mediated PD1 level in human M2 macrophages derived from IL4-polarized human monocyte derived macrophages at 3 uM preincubated for 15 mins followed by Escherichia coli (O6:K2:H1) challenge for 90 mins by LC-MS/MS analysis", "method_in_brief": "as §1"}, "Homo sapiens [5]": {"species": "Homo sapiens", "assay": "Modulation of LO-mediated RvD2 level in human M2 macrophages derived from IL4-polarized human monocyte derived macrophages at 3 uM preincubated for 15 mins followed by Escherichia coli (O6:K2:H1) challenge for 90 mins by LC-MS/MS analysis", "method_in_brief": "as §1"}, "[6]": {"target": "T2, Polyunsaturated fatty acid lipoxygenase ALOX15 (Homo sapiens) (UniProt P16050)", "T2 sequence (whole entry)": "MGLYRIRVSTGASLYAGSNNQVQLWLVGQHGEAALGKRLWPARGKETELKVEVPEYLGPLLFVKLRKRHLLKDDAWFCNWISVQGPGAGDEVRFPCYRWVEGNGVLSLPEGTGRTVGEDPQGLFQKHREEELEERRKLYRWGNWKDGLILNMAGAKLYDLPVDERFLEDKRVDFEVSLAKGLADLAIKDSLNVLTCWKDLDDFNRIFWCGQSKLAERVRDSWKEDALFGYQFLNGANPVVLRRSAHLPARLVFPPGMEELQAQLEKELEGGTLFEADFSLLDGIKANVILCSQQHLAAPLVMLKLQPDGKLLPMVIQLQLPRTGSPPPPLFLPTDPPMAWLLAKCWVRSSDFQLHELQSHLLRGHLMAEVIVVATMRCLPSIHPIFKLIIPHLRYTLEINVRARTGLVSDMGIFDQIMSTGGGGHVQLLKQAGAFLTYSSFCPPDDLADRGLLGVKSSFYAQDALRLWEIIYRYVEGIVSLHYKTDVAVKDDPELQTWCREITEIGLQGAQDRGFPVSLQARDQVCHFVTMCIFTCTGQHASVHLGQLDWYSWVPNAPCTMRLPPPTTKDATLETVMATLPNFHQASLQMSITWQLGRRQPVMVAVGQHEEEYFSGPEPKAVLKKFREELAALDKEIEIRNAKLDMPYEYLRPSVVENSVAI", "assay": "Modulation of 15-LO-mediated 17-HDHA level in human M2 macrophages derived from IL4-polarized human monocyte derived macrophages at 3 uM preincubated for 15 mins followed by Escherichia coli (O6:K2:H1) challenge for 90 mins by LC-MS/MS analysis", "method_in_brief": "as §1"}, "[7]": {"target": "T1, Polyunsaturated fatty acid 5-lipoxygenase (Homo sapiens)", "assay": "Inhibition of 5-LO in human M1 macrophages derived from LPS/IFNgamma-polarized human monocyte derived macrophages assessed as effect on 5,6-diHETE level at 3 uM preincubated for 15 mins followed by Escherichia coli (O6:K2:H1) challenge for 90 mins by LC-MS/MS analysis", "design": "scale not given: the % may be the effect or the level left", "method_in_brief": "as §2"}, "Mus musculus": {"system": "Mus musculus", "assay": "Antiinflammatory activity in zymosan induced CD-1 mouse model of inflammation assessed as reduction in leukocyte recruitment in air pouch at 10 mg/kg, ip preincubated for 30 mins followed by zymosan challenge and measured after 4 hrs by trypan blue staining-based burker's chamber method", "format": "functional, organism-based", "method_in_brief": "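Air pouch formed by s.c. injection of 2.5 mL sterile air in CD-1 mice; on day 6, 10 mg/kg i.p. (2% DMSO/saline) given 30 min before 1 ml 1% w/v zymosan into the pouch. After 4 h, exudate collected with 1 ml saline and centrifuged; leukocytes counted in Burker chamber; LTB4 in supernatant by ELISA (ng/mL). n=6 mice per group.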"}},
  "note": "Activity calls are given as the source filed them. The calls are words filed in the database; no cut-off is given here.",
  "data": [
    {"compound": "O=C(O)c1ccc(N(Cc2cccc(OCc3ccccc3)c2)S(=O)(=O)c2ccc(-c3ccccc3)cc2)cc1", "values": [
      {"measurement": "Activity", "setting": "Homo sapiens [1]", "result": 125, "unit": "%"},
      {"measurement": "inhibition", "setting": "[2]", "result": "Active"},
      {"measurement": "Activity", "setting": "Macrophage cell line", "result": 86, "unit": "%"},
      {"measurement": "Activity", "setting": "[3]", "result": 35, "unit": "%"},
      {"measurement": "Activity", "setting": "Homo sapiens [4]", "result": 110, "unit": "%"},
      {"measurement": "Activity", "setting": "Homo sapiens [5]", "result": 128, "unit": "%"},
      {"measurement": "Activity", "setting": "[6]", "result": 124, "unit": "%"},
      {"measurement": "Activity", "setting": "[7]", "result": 13, "unit": "%"},
      {"measurement": "Activity", "setting": "Mus musculus", "result": "Active"}
    ]}
  ]
}
